Results on three molecules are retold here after ChEMBL document CHEMBL1153904, “FR290581, a novel sordarin derivative: synthesis and antifungal activity” (Bioorg Med Chem Lett, 2009).

One data set deals with Cryptococcus neoformans. Nature of the data set: Antifungal activity against Cryptococcus neoformans TIMM 0354. It counts as functional. In short, it runs like this: (§1)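 Read-out is the minimum inhibitory concentration, in µg/mL.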
Data set [1] relates to Candida albicans. Nature of the data set: Antifungal activity against fluconazole-resistant Candida albicans 22009. The format is functional.
The nature of data set [2]: Cmax in mouse at 2 mg/kg, po. The format is ADME, organism-based. The arrangement: dose 2 mg/kg, route oral. The note with it: in vivo. In short, it runs like this: (§2)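 Mice received a single oral dose of 2 mg/kg. Cmax is reported in µg/mL and half-life in hours.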
Data set [3] relates to Candida albicans. Nature of the data set: Antifungal activity against Candida albicans ATCC 90028. It counts as functional.
Data set [4] has as its system Candida albicans. Nature of the data set: Antifungal activity against Candida albicans FP633 in po dosed ICR mouse assessed as kidney burden per gram of tissue at 20 mg/kg, po after 24 hrs of inoculation. The format is functional. In short, it runs like this: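 Mouse systemic C. albicans infection, oral dosing, n = 5 per group. Kidney fungal burden was read as log cfu per g kidney at 24 h after inoculation and expressed as the change relative to the 0 h control. Significance was tested against the 0 h control by Dunnett comparison.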

The nature of data set [5]: Half life in mouse at 2 mg/kg, po. Particulars: in vivo. The arrangement: dose 2 mg/kg, route oral. It counts as ADME, organism-based. In a few lines:
as §2

The test system of data set [6] is Candida albicans. Nature of the data set: Antifungal activity against Candida albicans FP633 in po dosed ICR mouse candidiasis model treated after 1 hr post infection for 4 days. It counts as functional. In a few lines: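 ED50 (mg/kg) determined in a mouse systemic candidiasis model, with compound given orally.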
The test system of another data set is Aspergillus fumigatus. Nature of the data set: Antifungal activity against Aspergillus fumigatus ATCC 204305. It counts as functional. In a few lines: as §1
The test system of a further data set is Nakaseomyces glabratus. Nature of the data set: Antifungal activity against Candida glabrata ATCC 90030. It counts as functional. In short, it runs like this: as §1
In another data set the test system is Candida tropicalis. The data set is described as follows: Antifungal activity against Candida tropicalis 21005. It counts as functional. In short, it runs like this: as §1
The next data set relates to Candida parapsilosis. The data set is described as follows: Antifungal activity against Candida parapsilosis ATCC 22019. The format is functional. The note with it: Lodderomyces parapsilosis. In short, it runs like this: as §1
Data set [7] relates to Candida albicans. Nature of the data set: Antifungal activity against Candida albicans […] in ICR mouse serum drug administered po twice a day. The format is functional. In short, it runs like this:
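MIC measured in mouse serum, in µg/mL.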

In brackets after ≈: the same amount, converted by molar mass. Bounds are passed on as bounds.

The term MIC denotes the lowest concentration that inhibits growth of the organism. A higher MIC goes with weaker potency. Broadly, the Cmax is the maximum level reached in the sampled fluid or tissue. One may read the half-life as the time in which the quantity being followed falls by half. Lower therefore signals rapid decline. As usually defined, the ED50 is the midpoint of the dose-response relation. Low values mean an effect at a small dose, high ones a need for a large dose. For `CCCC[C@@H]1C[C@H](C23C[C@@H]4[C@H](C)CC[C@H]4[C@@]4(C=O)CC2C=C(C(C)C)[C@@]34C(=O)O)O[C@H]1CN1CCC(N2C[C@@H](C)O[C@@H](C)C2)CC1`, the MIC in the data set on Cryptococcus neoformans stood at 4 µg/mL (≈ 6.26 µM); with Candida albicans [1] it was 0.5 µg/mL (≈ 0.783 µM); in the data set on Candida albicans [3], 0.5 µg/mL (≈ 0.783 µM); against Aspergillus fumigatus it was 128 µg/mL (≈ 200 µM); against Nakaseomyces glabratus, 1 µg/mL (≈ 1.57 µM); in the data set on Candida tropicalis, 0.5 µg/mL (≈ 0.783 µM). The minimum inhibitory concentration (MIC) against Candida parapsilosis turned out to be 8 µg/mL (≈ 12.5 µM); in the data set with Candida albicans [7] it was 0.25 µg/mL (≈ 0.391 µM). The molecule further displayed a Cmax in data set [2] of 1000 ng/mL. Besides, the deltalog10CFU in the data set with Candida albicans [4] is on record as -1.09. This molecule gave a half-life in [5] of 3.4 h. The same molecule returned an ED50 in the data set on Candida albicans [6] of 2 mg/kg.
As for `OC(Cn1cncn1)(Cn1cncn1)c1ccc(F)cc1F` [FLUCONAZOLE], the minimum inhibitory concentration (MIC) in the data set with Cryptococcus neoformans is 0.25 µg/mL (≈ 0.816 µM); in the data set with Candida albicans [1] it was 128 µg/mL (≈ 418 µM); against Candida albicans [3] it was 0.125 µg/mL (≈ 0.408 µM); in the data set with Aspergillus fumigatus, more than 128 µg/mL; against Nakaseomyces glabratus, 16 µg/mL (≈ 52.2 µM); in the data set on Candida tropicalis, 0.25 µg/mL (≈ 0.816 µM). Moreover, in the data set with Candida parapsilosis, it took 1 µg/mL (≈ 3.27 µM) to inhibit growth (MIC). Further, the deltalog10CFU in the data set with Candida albicans [4] is reported as -0.19.
For `CO[C@H]1[C@@H](O)[C@H](O)[C@H](OC[C@@]23C[C@@H]4[C@H](C)CC[C@H]4[C@@]4(C=O)CC2C=C(C(C)C)[C@@]34C(=O)O)O[C@@H]1C` [SORDARIN], the MIC in the data set on Cryptococcus neoformans is more than 128 µg/mL; in the data set with Candida albicans [1], 64 µg/mL (≈ 130 µM); against Candida albicans [3] it was 32 µg/mL (≈ 65 µM); in the data set with Aspergillus fumigatus it was more than 128 µg/mL; in the data set with Nakaseomyces glabratus, 64 µg/mL (≈ 130 µM); in the data set on Candida tropicalis, 64 µg/mL (≈ 130 µM). The results for the minimal inhibitory concentration (MIC) in the data set on Candida parapsilosis and against Candida albicans [7] were more than 128 µg/mL and 32 µg/mL (≈ 65 µM), respectively. The concentration in data set [2] peaked (Cmax) at 20 ng/mL. In addition, in [5], the half-life was 0.33 h. Also, the ED50 in the data set with Candida albicans [6] was more than 40 mg/kg.
